Consider two compounds from publication PMC10247892 (Biomedicine & Pharmacotherapy, 2023).

Data set [1] has as its system SARS-CoV-2 NanoLuc replicative competent reporter virus. Also on record: species or system golden Syrian hamsters. The following applies: hamster, in vivo.
In data set [2] the test system is Calu-3 cells. The data set is described as follows: Lipidomic analysis of Calu-3 cells after MβCD treatment. It is filed as cell-based. The following applies: increasing concentrations, 2 h. The method, boiled down:
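Calu-3 cells were seeded at 3 million/well and treated with 0, 0.6 or 2.5 mM test compound for 2 h at 37 °C and 5 % CO2. Plasma membrane lipid composition was then measured by lipidomics.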

Data set [3] addresses SARS-CoV-2 3CL main protease (MBP-tagged) (Severe acute respiratory syndrome coronavirus 2, UniProt P0DTD1). Format: biochemical. The following applies: increasing concentrations.
In data set [4] the test system is SARS-CoV-2 Spike pseudovirus. It is filed as cell-based.
For data set [5], the system named is HCoV-229E. As to the kind of experiment: Antiviral activity against HCoV-229E in MRC-5 cells. It is filed as cell-based, human coronavirus 229E. The following applies: Human coronavirus 229E, MRC5, 24 h, read-out: IC50 ± SD. In a few lines:
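MRC-5 cells were seeded at 20,000/well in duplicate per drug and condition and grown to 80 % confluency. Virus was adsorbed at MOI 0.1 PFU/cell in FBS-free DMEM for 1 h at 37 °C, then removed. Serial dilutions of test compound in 1 % FBS DMEM were added for 24 h, at doses below MTT-determined cytotoxicity. Cells were fixed with PFA, saponin-permeabilised and stained with anti-N antibody, Alexa 488 secondary and DAPI, then imaged by widefield fluorescence. Infection was normalised to the untreated infected control (100 %). IC50 came from a nonlinear dose-effect fit. Three replicate experiments.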

Data set [6] concerns Vero E6 cells. The following applies: uninfected Vero E6 cells, 3 days.
A short description of data set [7]: Cytotoxicity assay. As to conditions: human, MRC-5 cells. Format: cell-based.
Data set [8] deals with Vero E6 cells. The data set is described as follows: TEM of mock-infected Vero E6 cells. It is filed as cell-based. As to conditions: 48 h. In a few lines: (§1)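 Mock- or virus-infected Vero E6 monolayers were kept without or with two concentrations of test compound (0.16 mM or 20 mM for the cyclodextrin shown). At 48 h they were fixed with 4 % PFA plus 1 % glutaraldehyde in PBS for 2 h at RT. Samples were pelleted, post-fixed on ice in osmium tetroxide/potassium ferrocyanide, acetone-dehydrated and epoxy-embedded. At least 100 cells per condition were examined by TEM.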

Data set [9] relates to SARS-CoV-2. Format: cell-based. As to conditions: Vero E6 cells.
In data set [10] the test system is SARS-CoV-2. As to the kind of experiment: TEM of Vero E6 cells infected with SARS-CoV-2. It is filed as cell-based. The following applies: infected Vero E6, highest concentration (HβCD 20 mM), 48 hpi. In a few lines: as §1

“Also recorded” adds a separate entry of the source. Where two headings read alike, the source gives them in different places.

Consider Methyl-β-cyclodextrin [MβCD], for which the “Nanoluciferase signal in nasal turbinates and lungs (in words)” value in data set [1] was “no nanoluciferase signal was detected; also recorded: no sign of infection was detected”. Moreover, the “Effect on phosphatidylcholine (in words)” value in data set [2] is on record as “did not affect phosphatidylcholine”. In addition, the “Inhibition of M^pro activity (in words)” value in [3] is “did not show activity”.
Usually IC50 stands for the midpoint of a concentration-inhibition curve. The term CC50 denotes the concentration giving 50% cytotoxicity. Lower therefore signals greater toxicity to the cells. Take `CC(O)COC[C@H]1O[C@@H]2O[C@H]3[C@H](O)[C@@H](O)[C@@H](O[C@H]4[C@H](O)[C@@H](O)[C@@H](O[C@H]5[C@H](O)[C@@H](O)[C@@H](O[C@H]6[C@H](O)[C@@H](O)[C@@H](O[C@H]7[C@H](O)[C@@H](O)[C@@H](O[C@H]8[C@H](O)[C@@H](O)[C@@H](O[C@H]1[C@H](O)[C@H]2O)O[C@@H]8COCC(C)O)O[C@@H]7COCC(C)O)O[C@@H]6COCC(C)O)O[C@@H]5COCC(C)O)O[C@@H]4COCC(C)O)O[C@@H]3COCC(C)O` (stereo partly drawn) [HβCD, hydroxypropyl-β-cyclodextrin]: the “Inhibition of SARS-CoV-2 pseudovirus entry (in words)” value in data set [4] is given as “inhibited the entry of pseudovirus”; in data set [4] (listed as HP-β), “most potent”. Also, the IC50 in [5] amounted to 4.3 ± 4 mM. In addition, the First cytotoxic conc. in data set [6] is listed as 20000 µM. For the same compound, the CC50 at 24 h in [7] was 43.6 mM. The “Alterations in mock-infected cells by TEM (in words)” value is “increased number of vacuoles” in [8] (Vero E6, higher dose (HβCD 20 mM)) and “did not produce appreciable changes” in data set [8] (Vero E6, lower or only dose (HβCD 0.16 mM, phytol 50 µM)). In data set [9], the “Antiviral activity against SARS-CoV-2 (in words)” value is recorded as “had antiviral activity”. In addition, the “Effect on infected cells by TEM (in words)” value in data set [10] is “all viral structures were reduced”.
